# Test results: ChEMBL document CHEMBL3232750, “Synthesis, structure-activity relationships, and in vitro antibacterial and antifungal activity evaluations of novel pyrazole carboxylic and dicarboxylic acid derivatives” (2014)
# The source made the active and inactive calls. No cut-off for these calls is given here.
# What was measured:
# Candida parapsilosis [1] = assay: Antifungal activity against Candida parapsilosis at 100 U/disc at 25 degC after 48 hrs by agar well diffusion assay; type: functional, organism-based
# Method in brief: (§1)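 Yeasts kept on Sabouraud Dextrose Agar slants at 4 °C and subcultured before use. Suspensions of 10^7 CFU/mL were swabbed onto Sabouraud Dextrose Agar and the plates dried 40 min at 35 °C. The nystatin positive-control disc carried 100 U. Plates were pre-incubated 2 h at 25 °C, then incubated 48 h at 25 °C. The growth-inhibition zone diameter was measured in mm, in duplicate.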
# Nakaseomyces glabratus [2] = assay: Antifungal activity against Candida glabrata at 100 U/disc at 25 degC after 48 hrs by agar well diffusion assay; type: functional, organism-based; method in brief: as §1
# Candida tropicalis [3] = assay: Antifungal activity against Candida tropicalis at 100 U/disc at 25 degC after 48 hrs by agar well diffusion assay; type: functional, organism-based; method in brief: as §1
# Escherichia coli [4] = assay: Antibacterial activity against Escherichia coli at 30 ug/disc at 37 degC after 24 hrs by agar well diffusion assay; type: functional; settings: read-out: DIZ
# Method in brief: (§2)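 Positive-control antibiotic disc on Nutrient Agar swabbed with 10^8 CFU/mL bacteria. Plates pre-incubated 2 h at 25 °C, then 24 h at 37 °C. Inhibition zone diameter measured in mm. Duplicate.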
# Staphylococcus aureus [5] = assay: Antibacterial activity against Staphylococcus aureus at 30 ug/disc at 37 degC after 24 hrs by agar well diffusion assay; type: functional; settings: read-out: DIZ; method in brief: as §2
# Staphylococcus aureus [6] = assay: Antibacterial activity against methicillin-resistant Staphylococcus aureus at 37 degC after 24 hrs by agar well diffusion assay; type: functional
# Method in brief: (§3)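 Bacteria kept on Nutrient Agar slants at 4 °C and subcultured before use. Suspensions of 10^8 CFU/mL were swabbed onto Nutrient Agar and the plates dried 40 min at 35 °C. Compounds were dissolved in DMSO starting at 2.5 mg/ml, serially diluted two-fold, and loaded into 6 mm wells. Plates were pre-incubated 2 h at 25 °C, then 24 h at 37 °C. Inhibition zones were read and the MIC taken as the lowest inhibiting concentration. Duplicates were run.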
# Nakaseomyces glabratus [7] = assay: Antifungal activity against Candida glabrata at 25 degC after 48 hrs by agar well diffusion assay; type: functional
# Method in brief: (§4)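 Yeast suspensions of 10^7 CFU/mL were swabbed onto Sabouraud Dextrose Agar and dried about 40 min at 35 °C. Compounds were dissolved in DMSO (2.5 mg/ml initial) and diluted two-fold in DMSO, then loaded into 6 mm wells. Plates: 2 h pre-incubation at 25 °C, then 48 h at 25 °C. MIC read as the lowest concentration inhibiting growth around the well, in duplicate. The C. albicans clinical isolate came from a hospitalized patient at Eskisehir Osmangazi University hospital; the standard strain came from a culture collection.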
# Candida tropicalis [8] = assay: Antifungal activity against Candida tropicalis at 25 degC after 48 hrs by agar well diffusion assay; type: functional; method in brief: as §4
# Candida albicans [9] = assay: Antifungal activity against Candida albicans ESOGU at 25 degC after 48 hrs by agar well diffusion assay; type: functional; method in brief: as §4
# Staphylococcus aureus [10] = assay: Antibacterial activity against Staphylococcus aureus at 37 degC after 24 hrs by agar well diffusion assay; type: functional
# Method in brief: (§5)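 Compounds dissolved in DMSO at 2.5 mg/ml initial concentration, then serially diluted two-fold in DMSO. Nutrient Agar plates were swabbed with 10^8 CFU/mL bacteria and dried about 40 min at 35 °C. Solution was placed in 6 mm wells, then 2 h pre-incubation at 25 °C and 24 h at 37 °C. MIC is the lowest concentration giving a growth-inhibition zone around the well. Duplicate.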
# Enterococcus = assay: Antibacterial activity against vancomycin-resistant Enterococcus species at 37 degC after 24 hrs by agar well diffusion assay; type: functional, organism-based; method in brief: as §3
# Candida albicans [11] = assay: Antifungal activity against Candida albicans at 25 degC after 48 hrs by agar well diffusion assay; type: functional; method in brief: as §4
# Escherichia coli [12] = assay: Antibacterial activity against Escherichia coli at 37 degC after 24 hrs by agar well diffusion assay; type: functional, organism-based; method in brief: as §5
# Pseudomonas aeruginosa = assay: Antibacterial activity against Pseudomonas aeruginosa at 37 degC after 24 hrs by agar well diffusion assay; type: functional, organism-based; method in brief: as §5
# Candida parapsilosis [13] = assay: Antifungal activity against Candida parapsilosis at 25 degC after 48 hrs by agar well diffusion assay; type: functional; method in brief: as §4
molecule,measurement,setting,value
NYSTATIN,inhibition zone (IZ),Candida parapsilosis [1],19 mm
same,inhibition zone (IZ),Nakaseomyces glabratus [2],24 mm
same,inhibition zone (IZ),Candida tropicalis [3],19 mm
CO/N=C(\C(=O)N[C@@H]1C(=O)N2C(C(=O)O)=C(COC(C)=O)CS[C@H]12)c1csc(N)n1 [CEFOTAXIME],zone of inhibition at 30 µg/disc,Escherichia coli [4],45 mm
same,zone of inhibition at 30 µg/disc,Staphylococcus aureus [5],35 mm
same,Activity,Staphylococcus aureus [6],inactive
CCNC(=O)NC(=O)c1nn(-c2cccc([N+](=O)[O-])c2)c(-c2ccccc2)c1C(=O)NC(=O)NCC,Activity,Nakaseomyces glabratus [7],inactive
same,Activity,Candida tropicalis [8],inactive
same,MIC,Candida albicans [9],25 µg/mL
same,Activity,Staphylococcus aureus [10],inactive
same,Activity,Enterococcus,inactive
same,MIC,Candida albicans [11],25 µg/mL
same,Activity,Escherichia coli [12],inactive
same,Activity,Staphylococcus aureus [6],inactive
same,Activity,Pseudomonas aeruginosa,inactive
same,Activity,Candida parapsilosis [13],inactive
Cc1ccc(NC(=O)c2nn(-c3cccc([N+](=O)[O-])c3)c(-c3ccccc3)c2C(=O)Nc2ccc(C)cc2)cc1,Activity,Nakaseomyces glabratus [7],inactive
same,Activity,Candida tropicalis [8],inactive
same,Activity,Candida albicans [9],inactive
same,Activity,Staphylococcus aureus [10],inactive
same,Activity,Enterococcus,inactive
same,MIC,Candida albicans [11],25 µg/mL
same,Activity,Escherichia coli [12],inactive
same,Activity,Staphylococcus aureus [6],inactive
same,Activity,Pseudomonas aeruginosa,inactive
same,Activity,Candida parapsilosis [13],inactive
Cc1cccc(NC(=O)c2nn(-c3cccc([N+](=O)[O-])c3)c(-c3ccccc3)c2C(=O)Nc2cccc(C)c2)c1,Activity,Nakaseomyces glabratus [7],inactive
same,Activity,Candida tropicalis [8],inactive
same,Activity,Candida albicans [9],inactive
same,Activity,Staphylococcus aureus [10],inactive
same,Activity,Enterococcus,inactive
same,Activity,Candida albicans [11],inactive
same,Activity,Escherichia coli [12],inactive
same,Activity,Staphylococcus aureus [6],inactive
same,Activity,Pseudomonas aeruginosa,inactive
same,Activity,Candida parapsilosis [13],inactive
O=C(Nc1ccccc1C(F)(F)F)c1nn(-c2cccc([N+](=O)[O-])c2)c(-c2ccccc2)c1C(=O)Nc1ccccc1C(F)(F)F,Activity,Nakaseomyces glabratus [7],inactive
same,Activity,Candida tropicalis [8],inactive
same,MIC,Candida albicans [9],50 µg/mL
same,Activity,Staphylococcus aureus [10],inactive
same,Activity,Enterococcus,inactive
same,MIC,Candida albicans [11],25 µg/mL
same,Activity,Escherichia coli [12],inactive
same,Activity,Staphylococcus aureus [6],inactive
same,Activity,Pseudomonas aeruginosa,inactive
same,Activity,Candida parapsilosis [13],inactive
